From ChEMBL document CHEMBL1914408, “Synthesis and biological evaluation of hydroxylated 3-phenylcoumarins as antioxidants and antiproliferative agents” (Bioorg Med Chem Lett, 2011) come the findings set out here.

Experiment [1] can be described thus: Antioxidant activity assessed as protection against […]-induced pBR322 DNA strand breakage at 20 uM after 1 hr using ethidium bromide staining by agarose gel electrophoresis analysis. Format: functional. In short, it runs like this: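 Supercoiled plasmid pBR322 DNA (100 ng/25 µl) incubated with 10 mM AAPH plus 20 µM test compound in 10 mM PBS, pH 7.4, 37 °C, 1 h; strand breakage (supercoiled vs open circular/linear forms) read by agarose gel electrophoresis. Controls: DNA alone (native) and DNA with AAPH.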

The subject of experiment [2] is HL-60. Description: Antiproliferative activity against human HL60 cells after 48 hrs by MTT assay. Type of experiment: functional, cell-based. Particulars: HL-60, 48 h. A digest of the protocol: (§1)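 MTT proliferation assay in HL-60 and A549 cells; IC50 taken as concentration giving 50% inhibition of cell proliferation, reported as mean ± SD of three determinations.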

Experiment [3] has as its system A549. Description: Antiproliferative activity against human A549 cells after 72 hrs by MTT assay. Type of experiment: functional, cell-based. Particulars: A549, 72 h. A digest of the protocol: as §1
On the technique in general: Formazan colour is commonly taken as a measure of viable cells.

The test system of experiment [4] is A549. Description: Induction of apoptosis in human A549 cells assessed as changes in cell morphology after 24 hrs by Hoechst-33258/propodium iodide staining based fluorescence microscopy. Type of experiment: functional. A digest of the protocol: (§2)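 A549 cells treated with culture medium or 5, 10 and 15 µM compound for 24 h, then nuclear-stained with Hoechst 33258/propidium iodide and viewed by fluorescence microscopy (200×). Living cells scored as smooth blue nuclei; early apoptotic cells as blue with bright specks of condensed chromatin. Representative of three separate experiments.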

Experiment [5] relates to A549. Description: Induction of early apoptosis in human A549 cells assessed as reduction of living cells after 24 hrs by Hoechst-33258/propodium iodide staining based fluorescence microscopy. Type of experiment: functional, cell-based. In short, it runs like this:
as §2

Experiment [6] deals with A549. Briefly: Induction of apoptosis in human A549 cells assessed as condensed chromatin after 24 hrs by Hoechst-33258/propodium iodide staining based fluorescence microscopy. Format: functional, cell-based. In short, it runs like this: as §2
Experiment [7] concerns A549. Briefly: Cell cycle arrest in human A549 cells assessed as accumulation at G0/G1 phase at 10 uM after 24 hrs using propidium iodide staining by flow cytometric analysis (reference value: 70.68 %). Format: functional. On the technique in general: A flow cytometer gives signals particle by particle.
Experiment [8] concerns A549. Description: Cell cycle arrest in human A549 cells assessed as accumulation at S phase at 10 uM after 24 hrs using propidium iodide staining by flow cytometric analysis (reference value: 21.16 %). Type of experiment: functional.
Experiment [9] relates to A549. Description: Cell cycle arrest in human A549 cells assessed as accumulation at G2/M phase at 10 uM after 24 hrs using propidium iodide staining by flow cytometric analysis (reference value: 8.16 %). Format: functional.
The subject of experiment [10] is A549. Briefly: Cell cycle arrest in human A549 cells assessed as accumulation at G0/G1 phase at 15 uM after 24 hrs using propidium iodide staining by flow cytometric analysis (reference value: 70.68 %). Type of experiment: functional.
Experiment [11] deals with A549. Briefly: Cell cycle arrest in human A549 cells assessed as accumulation at S phase at 15 uM after 24 hrs using propidium iodide staining by flow cytometric analysis (reference value: 21.16 %). Type of experiment: functional.
Experiment [12] relates to A549. Description: Cell cycle arrest in human A549 cells assessed as accumulation at G2/M phase at 15 uM after 24 hrs using propidium iodide staining by flow cytometric analysis (reference value: 8.16 %). Type of experiment: functional.
Experiment [13] concerns A549. Briefly: Cell cycle arrest in human A549 cells assessed as accumulation at G0/G1 phase at 20 uM after 24 hrs using propidium iodide staining by flow cytometric analysis (reference value: 70.68 %). Format: functional.
Experiment [14] relates to A549. Briefly: Cell cycle arrest in human A549 cells assessed as accumulation at S phase at 20 uM after 24 hrs using propidium iodide staining by flow cytometric analysis (reference value: 21.16 %). Format: functional.
In experiment [15] the test system is A549. Description: Cell cycle arrest in human A549 cells assessed as accumulation at G2/M phase at 20 uM after 24 hrs using propidium iodide staining by flow cytometric analysis (reference value: 8.16 %). Format: functional.
Experiment [16] concerns A549. Briefly: Cell cycle arrest in human A549 cells assessed as accumulation at G0/G1 phase at 30 uM after 24 hrs using propidium iodide staining by flow cytometric analysis (reference value: 70.68 %). Type of experiment: functional.
In experiment [17] the test system is A549. Briefly: Cell cycle arrest in human A549 cells assessed as accumulation at S phase at 30 uM after 24 hrs using propidium iodide staining by flow cytometric analysis (reference value: 21.16 %). Type of experiment: functional.
The test system of experiment [18] is A549. Briefly: Cell cycle arrest in human A549 cells assessed as accumulation at G2/M phase at 30 uM after 24 hrs using propidium iodide staining by flow cytometric analysis (reference value: 8.16 %). Type of experiment: functional.
For experiment [19], the system named is A549. Briefly: Cell cycle arrest in human A549 cells assessed as accumulation at G0/G1 phase at 40 uM after 24 hrs using propidium iodide staining by flow cytometric analysis (reference value: 70.68 %). Type of experiment: functional.
Experiment [20] concerns A549. Briefly: Cell cycle arrest in human A549 cells assessed as accumulation at S phase at 40 uM after 24 hrs using propidium iodide staining by flow cytometric analysis (reference value: 21.16 %). Format: functional.
The test system of experiment [21] is A549. Description: Cell cycle arrest in human A549 cells assessed as accumulation at G2/M phase at 40 uM after 24 hrs using propidium iodide staining by flow cytometric analysis (reference value: 8.16 %). Type of experiment: functional.
For experiment [22], the system named is HL-60. Description: Antiproliferative activity against human HL60 cells after 48 hrs by MTT assay relative to resveratrol. Format: functional.
Experiment [23] relates to A549. Briefly: Antiproliferative activity against human A549 cells after 72 hrs by MTT assay relative to resveratrol. Format: functional.

For orientation: IC50 means the concentration that inhibits the measured activity by half.

Active and inactive are the calls of the source. The calls are words filed in the database; no cut-off is given here.

Consider `O=c1oc2cc(O)c(O)cc2cc1-c1ccccc1`, for which the result in experiment [1] was Active. Also, the IC50 with HL-60 [2] turned out to be 14 µM; in the experiment with A549 [3], 27 µM.
On to `O=c1oc2ccccc2cc1-c1ccc(O)cc1`, for which the IC50 in the experiment on HL-60 [2] and in the experiment with A549 [3] was > 200 µM each time.
For the compound `O=c1oc2cc(O)ccc2cc1-c1ccc(O)cc1`, the result in [1] was Active. The IC50 with HL-60 [2] and with A549 [3] was > 200 µM each time.
Take `COc1cc2cc(-c3cc(OC)c(OC)c(OC)c3)c(=O)oc2c(OC)c1O`: in experiment [1], the outcome was Active. The IC50 in the experiment on HL-60 [2] is 72.2 µM; with A549 [3] it was > 200 µM.
`COc1cc2cc(-c3ccc(O)cc3)c(=O)oc2cc1O`: in experiment [1], the result was inactive. Moreover, the IC50 with HL-60 [2] came to 5.2 µM; in the experiment with A549 [3], 7.5 µM. Further, the Activity result in the experiment on A549 [4] is “Dose-dependent effect”; in the experiment with A549 [5], “Dose-dependent effect”; in the experiment with A549 [6], “Dose-dependent effect”; in the experiment on A549 [7], 71.45%; in the experiment with A549 [8] it was 11.95%; in the experiment on A549 [9], 16.6%. Besides, the Activity with A549 [10] is listed as 34.49%; with A549 [11], 19.86%; in the experiment on A549 [12] it was 40.65%; in the experiment on A549 [13] it was 11.82%; with A549 [14], 18.1%; with A549 [15], 70.08%. The Activity was determined as 9.62% in the experiment with A549 [16]; 9.43% in the experiment with A549 [17]; 80.95% in the experiment with A549 [18]; 7.11% with A549 [19]; 8.86% in the experiment with A549 [20]; 84.03% in the experiment with A549 [21]. Further, the “fold change (FC)” value is 7 in the experiment on HL-60 [22] and 16 in the experiment with A549 [23].
Regarding `O=c1oc2cc(O)c(O)cc2cc1-c1ccc(O)c(O)c1`, in [1], the result was Active. Also, the half-maximal inhibitory concentration (IC50) with HL-60 [2] turned out to be 22.1 µM; in the experiment with A549 [3] it was 48.8 µM.
In the same order, the values of `COc1cc(-c2cc3cc(OC)c(O)cc3oc2=O)ccc1O` are “Active”, 24.3 µM and 21.4 µM.
Consider `COc1cc(-c2cc3ccc(O)cc3oc2=O)ccc1O`, for which, in experiment [1], the outcome was Active. Further, the IC50 with HL-60 [2] was 91.7 µM; in the experiment on A549 [3] it was > 200 µM.
For `O=c1oc2cc(O)ccc2cc1-c1cc(O)cc(O)c1`, the figures for the IC50 in the experiment with HL-60 [2] and in the experiment with A549 [3] were 127 µM and > 200 µM, respectively.
With `O=c1oc2cc(O)c(O)cc2cc1-c1ccc(O)cc1`, in experiment [1], the result was Active. The IC50 with HL-60 [2] came out at 25 µM; in the experiment with A549 [3] it was 42.5 µM.
For `Oc1ccc(/C=C/c2cc(O)cc(O)c2)cc1` [RESVERATROL], the midpoint of inhibition in the experiment on A549 [3], the IC50, lay at 120 µM.
Take `O=c1oc2cc(O)ccc2cc1-c1ccccc1`: the IC50 with HL-60 [2] and in the experiment with A549 [3] was > 200 µM in each case.
In the experiment on A549 [3], `COc1cc(-c2cc3cc(O)c(O)cc3oc2=O)ccc1O` had an IC50 of 43.4 µM.
With `COc1cc2cc(-c3ccc(O)cc3)c(=O)oc2c(OC)c1O`, the outcome in experiment [1] was Active. The IC50 came to 25.1 µM with HL-60 [2] and 45.8 µM with A549 [3].
As to `O=c1oc2cc(O)ccc2cc1-c1ccc(O)c(O)c1`, the IC50 in the experiment with HL-60 [2] came to 42.1 µM; with A549 [3], 85 µM.
